From PMC7132385 (Antiviral Research, 2007)
In brackets after ≈: the same amount, converted by molar mass. Read-outs that look alike come from different tables or passages of the source.

B1: cyanovirin-N (protein, UniProt P81180 1-101, looked up)
Cyanovirin-N: LGKFSQTCYNSAIQGSVLTSTCERTNGGYNTSSIDLNSVIENVDGSLKWQPSNFIETCRNTQLAGSSELAAECKTRAQQFVSTKINLDDHIANIDGTLKYE
B2: Urtica dioica agglutinin (protein, UniProt P11218 24-372, looked up)
Lectin/endochitinase 1: QRCGSQGGGGTCPALWCCSIWGWCGDSEPYCGRTCENKCWSGERSDHRCGAAVGNPPCGQDRCCSVHGWCGGGNDYCSGSKCQYRCSSSVRGPRVALSGNSTANSIGNVVVTEPLFDQMFSHRKDCPSQGFYSYHSFLVAAESFPAFGTIGDVATRKREVAAFLAHISQATSGERSDVENPHAWGLCHINTTTVTENDFCTSSDWPCAAGKKYSPRGPIQLTHNFNYGLAGQAIGEDLIQNPDLVEKDPIISFKTALWFWMSQHDNKPSCHDIVLNANSAANRIPNKGVIGNIISRAFGHDDFAVRSSSIGFYKRYCDMLGVSYGHDLKYWFDNTPSSEFQRIQMRVAA

What was measured:
Equine arteritis virus = experiment: Colorimetric MTT antiviral assay, equine arteritis virus; type: cell-based; settings: read-out: EC50 (50% inhibition of virus infection), Equine arteritis virus
Procedure, shortened: (§1)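 100 TCID50 of virus was preincubated with graded test compound for 1 h at 37 °C, 5% CO2, added to PBS-DEAE-washed cells for 1 h, then removed, and compound was re-added at the same concentrations in DMEM with 5% FBS. MTT (0.5 mg/ml final) was added for 2 h at day 2 (FCoV 79-1683, FIPV 79-1146) or day 3 (others), then DMSO lysis and OD570. EC50 is 50% protection from CPE.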

[1] = Cytotoxicity MTT assay, FCWF cells; type: cell-based, feline; settings: cat, FCWF cells
Procedure, shortened: (§2)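 Cells grown in DMEM with 10% FBS and antibiotics were kept with a range of test compound concentrations for 3 days at 37 °C, 5% CO2. MTT was added to 0.5 mg/ml final for 2 h at 37 °C. Medium was removed and cells were lysed in DMSO (10 min, room temperature, rocking). OD was read at 570 nm. CC50 is the concentration lowering viability of 50% of cells, ± S.D.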

IBV Beaudette = experiment: Colorimetric MTT antiviral assay, IBV Beaudette; type: cell-based, infectious bronchitis virus; settings: read-out: EC50 (50% inhibition of virus infection), IBV Beaudette
Procedure, shortened: as §1

[2] = test system: FCoV 79-1683 (serotype II); experiment: Immunoperoxidase; type: cell-based, feline coronavirus; settings: read-out: EC50 (50% inhibition of virus infection), FCoV 79-1683 (serotype II)
Procedure, shortened: (§3)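 FCWF monolayers were given virus (MOI 0.5) that had been preincubated 1 h at 37 °C with test compound, for 1 h after a PBS-DEAE wash, then washed and given compound at the same concentrations. Cells were fixed in 4% formaldehyde for 15 min at 6 h post-infection (16 h for serotype I strain), permeabilised with 70% ethanol, and stained with cat FIP ascitic fluid plus HRP goat anti-cat. EC50 is 50% fewer microscopically counted infected foci than mock-treated cells.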

Berne virus torovirus = experiment: Colorimetric MTT antiviral assay, Berne virus; type: cell-based, equine torovirus; settings: read-out: EC50 (50% inhibition of virus infection), Berne virus torovirus
Procedure, shortened: as §1

[3] = Cytotoxicity MTT assay, LR7 cells; type: cell-based, mouse; settings: mouse
Procedure, shortened: as §2

[4] = Cytotoxicity MTT assay, Ederm cells; type: cell-based, equine; settings: horse, equine dermis (Ederm) cells
Procedure, shortened: as §2

[5] = test system: FIPV Black TN406HP (serotype I); experiment: Immunoperoxidase; type: cell-based, feline coronavirus; settings: read-out: EC50 (50% inhibition of virus infection), FIPV Black TN406HP (serotype I)
Procedure, shortened: as §3

[6] = Maximum solubility of the compound; type: physicochemical
[7] = Cytotoxicity MTT assay, Vero cells; type: cell-based, simian; settings: monkey (simian), Vero cells
Procedure, shortened: as §2

MHV-EFLM = experiment: Immunoperoxidase; type: cell-based, mouse hepatitis virus; settings: read-out: EC50 (50% inhibition of virus infection), MHV-EFLM
Procedure, shortened: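 Murine LR7 fibroblasts expressing the MHV receptor were infected at MOI 0.5 with virus preincubated 1 h at 37 °C with test compound. After 1 h the inoculum was removed, cells were washed, and compound was re-added at the same concentrations. At 6 h cells were fixed in 4% formaldehyde and permeabilised with 70% ethanol. Immunoperoxidase staining used rabbit anti-MHV polyclonal plus HRP swine anti-rabbit. EC50 is the concentration lowering light-microscope infected-cell counts by 50% versus mock.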

[8] = test system: porcine alveolar macrophages (PAMs); experiment: Cytotoxicity by EMA staining, PAMs; type: cell-based; settings: read-out: CC50 (50% cytotoxicity), PAMs, 24 h, ± S.D.
ST cells = experiment: Cytotoxicity MTT assay, ST cells; type: cell-based, porcine; settings: read-out: CC50 (50% cytotoxicity), ST, 3 days, ± S.D.
Procedure, shortened: as §2

[9] = test system: FIPV-Δ3abcFL (serotype II); experiment: Immunoperoxidase; type: cell-based, feline coronavirus; settings: read-out: EC50 (50% inhibition of virus infection), FIPV-Δ3abcFL (serotype II)
Procedure, shortened: as §3

[10] = test system: FIPV 79-1146 (serotype II); experiment: Colorimetric MTT antiviral assay, FIPV 79-1146; type: cell-based, feline coronavirus; settings: read-out: EC50 (50% inhibition of virus infection), FIPV 79-1146 (serotype II), FCWF cells, 100 TCID50, 2 days, ± S.D.
Procedure, shortened: as §1

retroviruses = settings: read-out: EC50 against retroviruses; earlier studies; ref Balzarini et al., 1992; cited from earlier work
FCWF cells = experiment: Cytotoxicity MTT assay, FCWF cells; type: cell-based, feline; settings: read-out: CC50 (50% cytotoxicity), FCWF; MTT assay, 3 days; ± S.D.
Procedure, shortened: as §2

LR7 cells = experiment: Cytotoxicity MTT assay, LR7 cells; type: cell-based, mouse; settings: read-out: CC50 (50% cytotoxicity), LR7; MTT assay, 3 days; ± S.D.
Procedure, shortened: as §2

[11] = test system: FIPV Black TN406HP (serotype I); experiment: Colorimetric MTT antiviral assay, FIPV Black TN406HP; type: cell-based, feline coronavirus; settings: read-out: EC50 (50% inhibition of virus infection), FIPV Black TN406HP (serotype I), FCWF cells, 100 TCID50, 3 days, ± S.D.
Procedure, shortened: as §1

TGEV Purdue = experiment: Colorimetric MTT antiviral assay, TGEV Purdue; type: cell-based, transmissible gastroenteritis virus; settings: read-out: EC50 (50% inhibition of virus infection), TGEV Purdue, ST cells, 100 TCID50, 3 days, ± S.D.
Procedure, shortened: as §1

PRRSV Lelystad virus = experiment: Immunoperoxidase; type: cell-based, porcine reproductive and respiratory syndrome virus; settings: IPOX assay; for PRRSV Lelystad virus infection of PAMs reduced to: at 2 μM; for EC50: read-out: EC50 (50% inhibition of virus infection), PRRSV Lelystad virus, PAMs, MOI 1, 10 h post-infection, ± S.D.
Procedure, shortened: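 Primary porcine alveolar macrophages were kept in EMEM with 10% FBS at 37 °C, 5% CO2. Virus at MOI 1 was preincubated 1 h at 37 °C with test compound, then added to cells for 1 h. Cells were washed with FBS-free medium and fixed in −20 °C methanol at 10 h post-infection. Peroxidase was blocked with azide/H2O2. Staining used anti-nucleocapsid MAb P3/27 with HRP anti-mouse. Infected cells were counted by light microscopy against mock-treated cells.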

[12] = test system: equine dermis (Ederm) cells; experiment: Cytotoxicity MTT assay, Ederm cells; type: cell-based; settings: read-out: CC50 (50% cytotoxicity), Ederm; MTT assay, 3 days; ± S.D.
Procedure, shortened: as §2

Vero cells = experiment: Cytotoxicity MTT assay, Vero cells; type: cell-based, simian; settings: read-out: CC50 (50% cytotoxicity), Vero; MTT assay, 3 days; ± S.D.
Procedure, shortened: as §2

[13] = test system: FCoV 79-1683 (serotype II); experiment: Colorimetric MTT antiviral assay, FCoV 79-1683; type: cell-based, feline coronavirus; settings: read-out: EC50 (50% inhibition of virus infection), FCoV 79-1683 (serotype II), FCWF cells, 100 TCID50, 2 days, ± S.D.
Procedure, shortened: as §1

[14] = MTT assay, Ederm cells, 100 TCID50, 3 days, ± S.D.
[15] = MTT assay, Vero cells, 100 TCID50, 3 days, ± S.D.
[16] = IPOX assay, FCWF cells, MOI 0.5, 6 h post-infection, ± S.D.
[17] = IPOX assay, FCWF cells, MOI 0.5, 16 h post-infection, ± S.D.
[18] = IPOX assay, LR7 cells, MOI 0.5, 6 h post-infection, ± S.D.

Molecule | CC50 [8] | CC50 (ST cells) | EC50 [10] | CC50 (FCWF cells) | CC50 (LR7 cells) | EC50 [11] | EC50 (TGEV Purdue) | PRRSV Lelystad virus infection of PAMs reduced to (PRRSV Lelystad virus) | EC50 (PRRSV Lelystad virus) | EC50 (Equine arteritis virus; [14]) | EC50 (IBV Beaudette; [15]) | EC50 [2, 16] | EC50 (Berne virus torovirus; [14]) | CC50 [12] | EC50 [5, 17] | CC50 (Vero cells) | EC50 (MHV-EFLM; [18]) | EC50 [13] | EC50 [9, 16] | other results
CN[C@@H]1[C@H](O[C@@H]2OC[C@@H](O)[C@H](O)[C@H]2O)[C@@H](O)[C@H](O[C@H]2c3cc(C)c(C(=O)N[C@H](C)C(=O)O)c(O)c3-c3c(cc4c(c3O)C(=O)c3cc(OC)cc(O)c3C4=O)[C@@H]2O)O[C@@H]1C [PRM-A, pradimicin-A, reference compound] | 18100 ± 6400 nM | 121000 ± 27600 nM | – | – | – | – | – | – | – | – | – | – | – | – | – | – | – | – | – | EC50 (Equine arteritis virus; Equine arteritis virus, 72 h): > 120000 nM; CC50 at 3 days [1]: > 120000 nM; EC50 (IBV Beaudette; Avian coronavirus, Vero, 72 h): 2900 ± 2000 nM; EC50 ([2]; Alphacoronavirus 1, 6 h): > 120000 nM; EC50 (Berne virus torovirus; Equine torovirus, 72 h): 31000 ± 24000 nM; CC50 at 3 days [3]: > 120000 nM; CC50 at 3 days [4]: > 120000 nM; EC50 ([5]; Alphacoronavirus 1, 16 h): 7800 ± 2000 nM; solubility [6]: 120 µM (≈ 101 µg/mL); CC50 at 3 days [7]: 120000 ± 32400 nM; EC50 (MHV-EFLM; Murine coronavirus, LR7, 6 h): 10700 ± 5800 nM; EC50 ([9]; Alphacoronavirus 1, 6 h): > 120000 nM
Cymbidium sp. agglutinin [CA] | – | – | 290 ± 110 nM | 3300 ± 800 nM | > 4000 nM | 130 ± 2 nM | – | – | – | – | – | – | – | – | – | – | – | – | – | EC50 (retroviruses): 3 nM
Galanthus nivalis agglutinin [GNA] | > 2000 nM | > 2000 nM | 130 ± 2 nM | > 2000 nM | > 2000 nM | 8 ± 5 nM | 4 ± 0.8 nM | 40% | > 2000 nM | 180 ± 70 nM | 0.2 ± 0.2 nM | 200 ± 60 nM | 120 ± 90 nM | > 2000 nM | 12 ± 6 nM | > 2000 nM | 40 ± 20 nM | 430 ± 300 nM | 70 ± 40 nM | –
Hippeastrum hybrid agglutinin [HHA] | > 2000 nM | > 2000 nM | 100 ± 2 nM | > 2000 nM | > 2000 nM | 7 ± 3 nM | – | 40% | > 2000 nM | 130 ± 40 nM | 0.2 ± 0.2 nM | 60 ± 20 nM | 70 ± 70 nM | 1900 ± 300 nM | 4 ± 2 nM | > 2000 nM | 70 ± 20 nM | 110 ± 30 nM | 30 ± 20 nM | –
B1 | – | – | – | 1400 ± 500 nM | > 2000 nM | – | – | – | – | – | – | – | – | – | – | – | – | – | – | –
B2 | > 12000 nM | 6100 ± 1000 nM | 240 ± 140 nM | 2200 ± 300 nM | 9900 ± 4800 nM | 23 ± 12 nM | 80 ± 70 nM | – | 4800 ± 3200 nM | 390 ± 10 nM | 50 ± 50 nM | 170 ± 100 nM | 250 ± 200 nM | 9500 ± 3100 nM | 20 ± 10 nM | 3400 ± 1300 nM | 530 ± 20 nM | 110 ± 30 nM | 140 ± 50 nM | –
